Values after ≈ are worked out from the molar mass of the structure shown.
Experiments:
Dipeptidyl peptidase 1 [1] = target: T1, Dipeptidyl peptidase 1 (Homo sapiens, UniProt P53634); assay: Inhibition of human recombinant DPP1 using Gly-Arg-AMC as substrate preincubated for 30 mins followed by substrate addition by fluorometric assay
In short: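 Isolated human recombinant DPP1 was run in a fluorometric assay in piperazine-based buffer. Compound was pre-incubated with enzyme for 30 min at rt, then Gly-Arg-AMC dipeptide substrate was added. Data were curve-fitted to give pIC50, as the mean of at least two experiments.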

Dipeptidyl peptidase 1 [2] = target: T1, Dipeptidyl peptidase 1; assay: Inhibition of DPP1 in human U937 cells using Gly-Phe-AFC as substrate preincubated for 60 mins followed by substrate addition by fluorescence assay; format: cell-based, U-937
[3] = Propionaldehyde reactivity assessed as half life of the compound at pH 7.4 by LC-UV method; format: physicochemical
physchem [4] = settings: octanol/water, pH 7.4
[5] = Protein binding in human plasma at 10 uM after 6 hrs by LC-MS/MS method; format: ADME, cell-free; settings: read-out: PPB (converted)
[6] = Intrinsic clearance in human liver microsomes at 1 uM after 5 to 40 mins by LC-MS/MS method; format: ADME; settings: read-out: CLH
[7] = Intrinsic clearance in rat hepatocytes assessed per 10^6 cells at 1 uM after 10 to 90 mins by LC-MS/MS method; format: ADME, cell-based, Hepatocyte
[8] = Protein binding in rat plasma at 10 uM after 6 hrs by LC-MS/MS method; format: ADME, cell-free; settings: read-out: PPB (converted)
[9] = Apparent permeability across apical to basolateral side in human Caco2 cells at 10 uM after 1 hr by LC-MS method; settings: Caco-2
[10] = Apparent permeability across basolateral to apical side in human Caco2 cells at 10 uM after 1 hr by LC-MS method; settings: Caco-2
[11] = Efflux ratio of apparent permeability across basolateral to apical over apical to basolateral side in human Caco2 cells at 10 uM after 1 hr by LC-MS method; settings: Caco-2
[12] = Intrinsic clearance in human hepatocytes assessed per 10^6 cells at 1 uM after 10 to 90 mins by LC-MS/MS method; format: ADME, cell-based, Hepatocyte
[13] = Intrinsic clearance in dog hepatocytes assessed per 10^6 cells at 1 uM after 10 to 90 mins by LC-MS/MS method; format: ADME, cell-based, Canis lupus familiaris, Hepatocyte
[14] = Protein binding in dog plasma at 10 uM after 6 hrs by LC-MS/MS method; format: ADME, cell-free, Canis lupus familiaris; settings: read-out: PPB (converted)
[15] = Clearance in Sprague-Dawley rat at 1 mg/kg, iv or 3 mg/kg, po; format: ADME, organism-based; settings: in vivo
[16] = Volume of distribution at steady state in Sprague-Dawley rat at 1 mg/kg, iv or 3 mg/kg, po; format: ADME, organism-based; settings: in vivo, read-out: Vdss
[17] = Half life in Sprague-Dawley rat at 1 mg/kg, iv or 3 mg/kg, po; format: ADME, organism-based; settings: in vivo
[18] = Oral bioavailability in Sprague-Dawley rat at 3 mg/kg; format: ADME, organism-based; settings: in vivo
[19] = target: Voltage-gated inwardly rectifying potassium channel KCNH2 (Homo sapiens, UniProt Q12809)
Sequence of Voltage-gated inwardly rectifying potassium channel KCNH2 (Q12809 whole entry): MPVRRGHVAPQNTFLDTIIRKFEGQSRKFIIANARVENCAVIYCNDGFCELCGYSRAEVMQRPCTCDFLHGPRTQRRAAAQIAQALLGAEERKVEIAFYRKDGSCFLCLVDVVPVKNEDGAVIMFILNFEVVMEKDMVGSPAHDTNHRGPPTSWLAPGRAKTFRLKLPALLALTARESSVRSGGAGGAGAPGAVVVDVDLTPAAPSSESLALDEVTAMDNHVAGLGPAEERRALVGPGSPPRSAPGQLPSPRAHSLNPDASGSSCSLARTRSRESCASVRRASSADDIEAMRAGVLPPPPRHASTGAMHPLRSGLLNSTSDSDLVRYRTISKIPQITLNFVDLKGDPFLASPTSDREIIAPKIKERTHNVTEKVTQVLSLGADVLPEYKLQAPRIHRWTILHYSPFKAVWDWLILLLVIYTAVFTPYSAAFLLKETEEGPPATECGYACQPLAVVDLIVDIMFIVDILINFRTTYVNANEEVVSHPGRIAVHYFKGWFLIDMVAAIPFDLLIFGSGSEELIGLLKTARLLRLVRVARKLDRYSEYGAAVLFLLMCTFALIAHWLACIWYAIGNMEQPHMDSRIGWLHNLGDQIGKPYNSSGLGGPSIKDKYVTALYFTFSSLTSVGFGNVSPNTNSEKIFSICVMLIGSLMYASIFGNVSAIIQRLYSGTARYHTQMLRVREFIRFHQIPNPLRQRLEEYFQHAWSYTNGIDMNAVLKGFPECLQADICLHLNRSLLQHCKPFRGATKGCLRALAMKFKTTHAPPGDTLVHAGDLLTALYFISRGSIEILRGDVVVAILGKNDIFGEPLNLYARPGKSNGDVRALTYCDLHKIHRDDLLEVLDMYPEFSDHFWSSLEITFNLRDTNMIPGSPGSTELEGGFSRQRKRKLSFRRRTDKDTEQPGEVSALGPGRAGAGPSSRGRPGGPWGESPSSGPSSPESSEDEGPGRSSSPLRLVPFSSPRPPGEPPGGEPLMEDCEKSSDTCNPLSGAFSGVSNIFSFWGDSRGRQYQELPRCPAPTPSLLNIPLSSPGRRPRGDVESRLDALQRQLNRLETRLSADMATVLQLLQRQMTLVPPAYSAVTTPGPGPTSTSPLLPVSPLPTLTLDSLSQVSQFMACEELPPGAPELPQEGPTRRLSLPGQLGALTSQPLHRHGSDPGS

physchem [20] = settings: pH 7.4

T1 sequence (P53634 25-134 limits assumed): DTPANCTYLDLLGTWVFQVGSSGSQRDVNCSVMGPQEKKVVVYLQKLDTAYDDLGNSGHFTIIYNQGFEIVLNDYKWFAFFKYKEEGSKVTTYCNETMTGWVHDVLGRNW
T1 sequence (P53634 231-394 limits assumed): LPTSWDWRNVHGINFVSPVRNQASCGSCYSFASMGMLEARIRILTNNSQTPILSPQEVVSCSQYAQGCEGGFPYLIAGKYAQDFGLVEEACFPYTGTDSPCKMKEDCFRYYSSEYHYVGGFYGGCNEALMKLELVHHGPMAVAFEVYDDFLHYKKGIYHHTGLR
T1 sequence (P53634 395-463 limits assumed): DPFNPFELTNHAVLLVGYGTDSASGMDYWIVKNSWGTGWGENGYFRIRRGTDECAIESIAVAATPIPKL

N#Cc1ccc(-c2ccc(C[C@@H](C#N)NC(=O)C3CCCCNC3)cc2)cc1 (mixture of isomers)
IC50 (Dipeptidyl peptidase 1 [1]): 1260 nM
IC50 (Dipeptidyl peptidase 1 [2]): 501 nM
half-life [3]: > 50 h

N#Cc1ccc(-c2ccc(C[C@@H](C#N)NC(=O)[C@H]3CCCC[C@H]3N)cc2)cc1
IC50 (Dipeptidyl peptidase 1 [1]): > 10000 nM
half-life [3]: > 50 h

CN1C(=O)C(F)(F)c2ccc(-c3ccc(C[C@@H](C#N)NC(=O)[C@@H]4CNCCCO4)cc3)cc21
IC50 (Dipeptidyl peptidase 1 [1]): 15.8 nM
IC50 (Dipeptidyl peptidase 1 [2]): 15.8 nM
logD at 10 µM (physchem [4]): 1.4

N#Cc1ccc(-c2ccc(C[C@@H](C#N)NC(=O)[C@@H]3CCCC[C@H]3N)cc2)cc1
IC50 (Dipeptidyl peptidase 1 [1]): 316 nM
IC50 (Dipeptidyl peptidase 1 [2]): 158 nM
half-life [3]: > 50 h

Cc1cc(-c2ccc(C[C@@H](C#N)NC(=O)[C@@H]3CNCCCO3)cc2)cc2c1oc(=O)n2C
fraction unbound at 6 h, 10 µM [5]: 0.08
microsomal CLint at 1 µM [6]: < 14 µL/min/mg
CLH [7]: < 3.5 µL/min/10^6 cells
fraction unbound at 6 h, 10 µM [8]: 0.03
IC50 (Dipeptidyl peptidase 1 [1]): 10 nM
IC50 (Dipeptidyl peptidase 1 [2]): 7.94 nM
half-life [3]: > 50 h
Papp A→B at 1 h, 10 µM [9]: 13 ×10⁻⁶ cm/s
Papp B→A at 1 h, 10 µM [10]: 76 ×10⁻⁶ cm/s
efflux ratio at 1 h, 10 µM [11]: 5.9
intrinsic clearance (CLint) [12]: < 3.5 µL/min/10^6 cells
CLH [13]: < 3.5 µL/min/10^6 cells
fraction unbound at 6 h, 10 µM [14]: 0.13
clearance [15]: 1 mL/min/kg
Vd [16]: 0.5 L/kg
half-life [17]: 8 h
bioavailability [18]: 24%
IC50 [19]: > 33000 nM
solubility kinetic at 2 h (physchem [20]; phosphate buffered saline): 175 µM (≈ 76 µg/mL)
logD at 10 µM (physchem [4]): 1.5

CN1C(=O)Cc2ccc(-c3ccc(C[C@@H](C#N)NC(=O)C4(N)CCOCC4)cc3)cc21
IC50 (Dipeptidyl peptidase 1 [2]): 1.58 nM

N#C[C@H](Cc1ccc(-c2ccc3scnc3c2)cc1)NC(=O)[C@@H]1CNCCCO1
IC50 (Dipeptidyl peptidase 1 [1]): 63.1 nM
logD at 10 µM (physchem [4]): 1.5

N#Cc1ccc(-c2ccc(C[C@@H](C#N)NC(=O)[C@H]3CNCCO3)cc2)cc1
IC50 (Dipeptidyl peptidase 1 [1]): > 10000 nM
half-life [3]: > 50 h
logD at 10 µM (physchem [4]): 1.6

N#Cc1cccc(-c2ccc(C[C@@H](C#N)NC(=O)C3CCCCC3N)cc2)c1 (some centres undefined)
IC50 (Dipeptidyl peptidase 1 [1]): 1000 nM

N#Cc1ccc(-c2ccc(C[C@@H](C#N)NC(=O)C3(N)CCOCC3)cc2)cc1
half-life [3]: < 1 h

N#C[C@H](Cc1ccc(-c2ccc3oc(=O)n(CC(F)F)c3c2)cc1)NC(=O)[C@@H]1CNCCCO1
fraction unbound at 6 h, 10 µM [5]: 0.07
microsomal CLint at 1 µM [6]: < 14 µL/min/mg
CLH [7]: < 3.5 µL/min/10^6 cells
fraction unbound at 6 h, 10 µM [8]: 0.06
IC50 (Dipeptidyl peptidase 1 [1]): 6.31 nM
IC50 (Dipeptidyl peptidase 1 [2]): 6.31 nM
half-life [3]: > 50 h
Papp A→B at 1 h, 10 µM [9]: 8 ×10⁻⁶ cm/s
Papp B→A at 1 h, 10 µM [10]: 80 ×10⁻⁶ cm/s
intrinsic clearance (CLint) [12]: 5 µL/min/10^6 cells
fraction unbound at 6 h, 10 µM [14]: 0.15
clearance [15]: 4 mL/min/kg
Vd [16]: 2 L/kg
half-life [17]: 7 h
bioavailability [18]: 29%
solubility kinetic at 2 h (physchem [20]; buffer): 190 µM (≈ 89.4 µg/mL)
logD at 10 µM (physchem [4]): 1

N#C[C@H](Cc1ccc(-c2ccc(C(F)(F)F)cc2)cc1)NC(=O)[C@@H]1CNCCCO1
IC50 (Dipeptidyl peptidase 1 [1]): 39.8 nM
logD at 10 µM (physchem [4]): 2.8

N#Cc1ccc(-c2ccc(C[C@@H](C#N)NC(=O)[C@H]3CCCC[C@@H]3N)cc2)cc1
IC50 (Dipeptidyl peptidase 1 [1]): 501 nM
IC50 (Dipeptidyl peptidase 1 [2]): 398 nM
half-life [3]: > 50 h

N#Cc1ccc(-c2ccc(C[C@@H](C#N)NC(=O)[C@@H]3CCCCC[C@@H]3N)cc2)cc1
fraction unbound at 6 h, 10 µM [5]: 0.03
microsomal CLint at 1 µM [6]: 13 µL/min/mg
CLH [7]: < 3.5 µL/min/10^6 cells
fraction unbound at 6 h, 10 µM [8]: 0.08
IC50 (Dipeptidyl peptidase 1 [1]): 39.8 nM
IC50 (Dipeptidyl peptidase 1 [2]): 31.6 nM
half-life [3]: > 50 h
Papp A→B at 1 h, 10 µM [9]: 11 ×10⁻⁶ cm/s
Papp B→A at 1 h, 10 µM [10]: 23 ×10⁻⁶ cm/s
efflux ratio at 1 h, 10 µM [11]: 2
IC50 [19]: 3600 nM
solubility kinetic at 2 h (physchem [20]; buffer): 175 µM (≈ 67.6 µg/mL)
logD at 10 µM (physchem [4]): 2

N#Cc1ccc(-c2ccc(C[C@@H](C#N)NC(=O)[C@H]3CCCNC3)cc2)cc1
IC50 (Dipeptidyl peptidase 1 [1]): > 10000 nM
logD at 10 µM (physchem [4]): 0.2

CN1C(=O)COc2ccc(-c3ccc(C[C@@H](C#N)NC(=O)[C@@H]4CNCCCO4)cc3)cc21
IC50 (Dipeptidyl peptidase 1 [2]): 12.6 nM
logD at 10 µM (physchem [4]): 1.1

N#Cc1ccc(-c2ccc(C[C@@H](C#N)NC(=O)[C@H]3CNCCCO3)cc2)cc1
IC50 (Dipeptidyl peptidase 1 [1]): 6310 nM
half-life [3]: > 50 h
logD at 10 µM (physchem [4]): 1.2

N#Cc1ccc(-c2ccc(C[C@@H](C#N)NC(=O)[C@@H]3CCCC[C@@H]3N)cc2)cc1
fraction unbound at 6 h, 10 µM [5]: 0.07
microsomal CLint at 1 µM [6]: 9.3 µL/min/mg
CLH [7]: < 3.5 µL/min/10^6 cells
fraction unbound at 6 h, 10 µM [8]: 0.12
IC50 (Dipeptidyl peptidase 1 [1]): 39.8 nM
IC50 (Dipeptidyl peptidase 1 [2]): 39.8 nM
half-life [3]: > 50 h
Papp A→B at 1 h, 10 µM [9]: 11 ×10⁻⁶ cm/s
Papp B→A at 1 h, 10 µM [10]: 36 ×10⁻⁶ cm/s
solubility kinetic at 2 h (physchem [20]; buffer): 175 µM (≈ 65.2 µg/mL)
logD at 10 µM (physchem [4]): 1.6

Cn1c(=O)sc2ccc(-c3ccc(C[C@@H](C#N)NC(=O)[C@@H]4CNCCCO4)cc3)cc21
fraction unbound at 6 h, 10 µM [5]: 0.07
microsomal CLint at 1 µM [6]: < 15 µL/min/mg
CLH [7]: < 3.5 µL/min/10^6 cells
fraction unbound at 6 h, 10 µM [8]: 0.05
IC50 (Dipeptidyl peptidase 1 [1]): 2.51 nM
IC50 (Dipeptidyl peptidase 1 [2]): 3.16 nM
half-life [3]: > 50 h
Papp A→B at 1 h, 10 µM [9]: 11 ×10⁻⁶ cm/s
Papp B→A at 1 h, 10 µM [10]: 51 ×10⁻⁶ cm/s
efflux ratio at 1 h, 10 µM [11]: 4.7
intrinsic clearance (CLint) [12]: < 3.5 µL/min/10^6 cells
CLH [13]: < 3.5 µL/min/10^6 cells
clearance [15]: 3 mL/min/kg
Vd [16]: 2 L/kg
half-life [17]: 8 h
bioavailability [18]: 26%
IC50 [19]: 23000 nM
solubility kinetic at 2 h (physchem [20]; buffer): 170 µM (≈ 74.2 µg/mL)
logD at 10 µM (physchem [4]): 1.5

Cc1noc2ccc(-c3ccc(C[C@@H](C#N)NC(=O)[C@@H]4CNCCCO4)cc3)cc12
IC50 (Dipeptidyl peptidase 1 [1]): 15.8 nM
IC50 (Dipeptidyl peptidase 1 [2]): 15.8 nM
logD at 10 µM (physchem [4]): 1.5

Cn1c(=O)ccc2ccc(-c3ccc(C[C@@H](C#N)NC(=O)[C@@H]4CNCCCO4)cc3)cc21
IC50 (Dipeptidyl peptidase 1 [1]): 12.6 nM
IC50 (Dipeptidyl peptidase 1 [2]): 12.6 nM
logD at 10 µM (physchem [4]): 1.1

N#C[C@H](Cc1ccc(-c2ncc(C(F)(F)F)cn2)cc1)NC(=O)[C@@H]1CNCCCO1
IC50 (Dipeptidyl peptidase 1 [1]): 200 nM
IC50 (Dipeptidyl peptidase 1 [2]): 200 nM
logD at 10 µM (physchem [4]): 1.1

N#Cc1ccc(-c2ccc(C[C@@H](C#N)NC(=O)[C@@H]3CNCCO3)cc2)cc1
IC50 (Dipeptidyl peptidase 1 [1]): 398 nM
IC50 (Dipeptidyl peptidase 1 [2]): 501 nM
half-life [3]: > 50 h
logD at 10 µM (physchem [4]): 1.4

N#Cc1ccc(-c2ccc(C[C@@H](C#N)NC(=O)[C@@H]3CCC[C@@H]3N)cc2)cc1
IC50 (Dipeptidyl peptidase 1 [1]): 1000 nM
IC50 (Dipeptidyl peptidase 1 [2]): 1260 nM
half-life [3]: > 50 h

N#Cc1ccc(-c2ccc(C[C@@H](C#N)NC(=O)C3CNCCCO3)cc2)cc1 (mixture of isomers)
IC50 (Dipeptidyl peptidase 1 [1]): 63.1 nM
half-life [3]: > 50 h
logD at 10 µM (physchem [4]): 1.1

Cn1c(=O)cnc2ccc(-c3ccc(C[C@@H](C#N)NC(=O)[C@@H]4CNCCCO4)cc3)cc21
IC50 (Dipeptidyl peptidase 1 [1]): 25.1 nM
logD at 10 µM (physchem [4]): 0.6

N#Cc1ccc(-c2ccc(C[C@@H](C#N)NC(=O)[C@@H]3CCCNC3)cc2)cc1
IC50 (Dipeptidyl peptidase 1 [1]): > 10000 nM
logD at 10 µM (physchem [4]): 0.6
